According to ChEMBL document CHEMBL3045677, “Sulfonamide-1,2,4-thiadiazole derivatives as antifungal and antibacterial agents: synthesis, biological evaluation, lipophilicity, and conformational studies” (2010):
Converted amounts (≈) assume the structure as drawn.

Columns and labels:
Penicillium ochrochloron = assay: Antifungal activity against Penicillium ochrochloron ATCC 9112 at 28 degC measured after 72 hr by microdilution method; type: functional; conditions: ATCC 9112, 72 h
Outline: (§1)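 Fungi were kept on malt agar at 4 °C. Spores were washed off with sterile 0.85% saline containing 0.1% Tween 80 and adjusted to about 1.0×10⁵ per well. Compounds were dissolved in DMSO (1 mg/ml stock) and serially diluted in malt broth with inoculum in 96-well plates, 72 h at 28 °C, for MIC. MFC came from subculture into fresh broth for a further 72 h at 28 °C.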

Salmonella typhimurium [1] = assay: Antibacterial activity against Salmonella enterica subsp. enterica serovar TyphimuriumATCC 13311 at […] degC measured after 72 hr by microdilution method; type: functional, Salmonella enterica subsp. enterica serovar Typhimurium; conditions: ATCC 13311, 72 h
Outline: (§2)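 Bactericidal endpoint: after the 24 h broth microdilution (1.0×10⁴ CFU per well, LB broth, […] °C), wells were serially subcultured into plates of fresh broth and incubated a further 72 h. MBC was the lowest concentration with no visible growth, taken as 99.5% killing of the original inoculum.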

Fulvia fulva = assay: Antifungal activity against Passalora fulva TK5318 at 28 degC measured after 72 hr by microdilution method; type: functional; conditions: TK5318, 72 h; outline: as §1
Staphylococcus aureus [2] = assay: Antibacterial activity against Staphylococcus aureus ATCC 6538 at […] degC measured after 72 hr by microdilution method; type: functional; conditions: ATCC 6538, 72 h; outline: as §2
Micrococcus flavus [3] = assay: Antibacterial activity against Micrococcus flavus ATCC 10240 at […] degC measured after 72 hr by microdilution method; type: functional; conditions: ATCC 10240, 72 h; outline: as §2
Aspergillus versicolor = assay: Antifungal activity against Aspergillus versicolor ATCC 11730 at 28 degC measured after 72 hr by microdilution method; type: functional; conditions: ATCC 11730, 72 h; outline: as §1
Escherichia coli [4] = assay: Antibacterial activity against Escherichia coli ATCC 35210 at […] degC measured after 72 hr by microdilution method; type: functional; conditions: ATCC 35210, 72 h; outline: as §2
Aspergillus flavus = assay: Antifungal activity against Aspergillus flavus ATCC 9643 at 28 degC measured after 72 hr by microdilution method; type: functional; conditions: ATCC 9643, 72 h; outline: as §1
Proteus mirabilis [5] = assay: Antibacterial activity against Proteus mirabilis at […] degC measured after 24 hr by microdilution method; type: functional
Outline: (§3)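 Bacteria suspended in sterile saline at 1.0×10⁵ CFU/ml and added at 1.0×10⁴ CFU per well to LB broth with compound (1 mg/ml) in 96-well plates. Incubated 24 h at […] °C. MIC was the lowest concentration without visible growth under a binocular microscope. OD 655 nm was read against a blank and a positive control.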

Aspergillus fumigatus = assay: Antifungal activity against plant isolate Aspergillus fumigatus at 28 degC measured after 72 hr by microdilution method; type: functional; outline: as §1
Pseudomonas aeruginosa [6] = assay: Antibacterial activity against Pseudomonas aeruginosa ATCC 27853 at […] degC measured after 72 hr by microdilution method; type: functional; conditions: ATCC 27853, 72 h; outline: as §2
Aspergillus niger = assay: Antifungal activity against Aspergillus niger ATCC 6275 at 28 degC measured after 72 hr by microdilution method; type: functional; conditions: ATCC 6275, 72 h; outline: as §1
Bacillus cereus [7] = assay: Antibacterial activity against clinical isolate Bacillus cereus at […] degC measured after 24 hr by microdilution method; type: functional; outline: as §3
Trichoderma viride = assay: Antifungal activity against Hypocrea rufa IAM 5061 at 28 degC measured after 72 hr by microdilution method; type: functional; conditions: IAM 5061, 72 h; outline: as §1
Listeria monocytogenes [8] = assay: Antibacterial activity against Listeria monocytogenes NCTC 7973 at […] degC measured after 24 hr by microdilution method; type: functional; conditions: NCTC 7973, 24 h; outline: as §3
Micrococcus flavus [9] = assay: Antibacterial activity against Micrococcus flavus ATCC 10240 at […] degC measured after 24 hr by microdilution method; type: functional; conditions: ATCC 10240, 24 h; outline: as §3
Listeria monocytogenes [10] = assay: Antibacterial activity against Listeria monocytogenes NCTC 7973 at […] degC measured after 72 hr by microdilution method; type: functional; conditions: NCTC 7973, 72 h; outline: as §2
Salmonella typhimurium [11] = assay: Antibacterial activity against Salmonella enterica subsp. enterica serovar Typhimurium ATCC 13311 at […] degC measured after 24 hr by microdilution method; type: functional; conditions: ATCC 13311, 24 h; outline: as §3
Proteus mirabilis [12] = assay: Antibacterial activity against Proteus mirabilis at […] degC measured after 72 hr by microdilution method; type: functional; outline: as §2
Talaromyces funiculosus = assay: Antifungal activity against Talaromyces funiculosus ATCC 36839 at 28 degC measured after 72 hr by microdilution method; type: functional; conditions: ATCC 36839, 72 h; outline: as §1
Escherichia coli [13] = assay: Antibacterial activity against Escherichia coli ATCC 35210 at […] degC measured after 24 hr by microdilution method; type: functional; conditions: ATCC 35210, 24 h; outline: as §3
Pseudomonas aeruginosa [14] = assay: Antibacterial activity against Pseudomonas aeruginosa ATCC 27853 at […] degC measured after 24 hr by microdilution method; type: functional; conditions: ATCC 27853, 24 h; outline: as §3
Staphylococcus aureus [15] = assay: Antibacterial activity against Staphylococcus aureus ATCC 6538 at […] degC measured after 24 hr by microdilution method; type: functional; conditions: ATCC 6538, 24 h; outline: as §3
Bacillus cereus [16] = assay: Antibacterial activity against clinical isolate Bacillus cereus at […] degC measured after 72 hr by microdilution method; type: functional; outline: as §2

## COc1cc(Cc2nnc(Nc3ccc(Cl)cc3)s2)c(S(=O)(=O)N2CCN(C)CC2)cc1OC
Penicillium ochrochloron
  MFC: 38.2 µM (≈ 20 µg/mL)
  MIC: 19.1 µM (≈ 10 µg/mL)
Salmonella typhimurium [1]
  MBC: 38.2 µM (≈ 20 µg/mL)
Fulvia fulva
  MFC: 19.1 µM (≈ 10 µg/mL)
  MIC: 9.6 µM (≈ 5.03 µg/mL)
Staphylococcus aureus [2]
  MBC: 76.4 µM (≈ 40 µg/mL)
Micrococcus flavus [3]
  MBC: 19.1 µM (≈ 10 µg/mL)
Aspergillus versicolor
  MFC: 38.2 µM (≈ 20 µg/mL)
  MIC: 38.2 µM (≈ 20 µg/mL)
Escherichia coli [4]
  MBC: 76.4 µM (≈ 40 µg/mL)
Aspergillus flavus
  MFC: 38.2 µM (≈ 20 µg/mL)
  MIC: 19.1 µM (≈ 10 µg/mL)
Proteus mirabilis [5]
  MIC: 38.2 µM (≈ 20 µg/mL)
Aspergillus fumigatus
  MFC: 38.2 µM (≈ 20 µg/mL)
  MIC: 9.6 µM (≈ 5.03 µg/mL)
Pseudomonas aeruginosa [6]
  MBC: 76.4 µM (≈ 40 µg/mL)
Aspergillus niger
  MFC: 38.2 µM (≈ 20 µg/mL)
  MIC: 19.1 µM (≈ 10 µg/mL)
Bacillus cereus [7]
  MIC: 19.1 µM (≈ 10 µg/mL)
Trichoderma viride
  MFC: 19.1 µM (≈ 10 µg/mL)
  MIC: 9.6 µM (≈ 5.03 µg/mL)
Listeria monocytogenes [8]
  MIC: 19.1 µM (≈ 10 µg/mL)
Micrococcus flavus [9]
  MIC: 9.6 µM (≈ 5.03 µg/mL)
Listeria monocytogenes [10]
  MBC: 76.4 µM (≈ 40 µg/mL)
Salmonella typhimurium [11]
  MIC: 9.6 µM (≈ 5.03 µg/mL)
Proteus mirabilis [12]
  MBC: 76.4 µM (≈ 40 µg/mL)
Talaromyces funiculosus
  MFC: 38.2 µM (≈ 20 µg/mL)
  MIC: 19.1 µM (≈ 10 µg/mL)
Escherichia coli [13]
  MIC: 19.1 µM (≈ 10 µg/mL)
Pseudomonas aeruginosa [14]
  MIC: 19.1 µM (≈ 10 µg/mL)
Staphylococcus aureus [15]
  MIC: 38.2 µM (≈ 20 µg/mL)
Bacillus cereus [16]
  MBC: 38.2 µM (≈ 20 µg/mL)

## COc1cc(Cc2nnc(Nc3ccc([N+](=O)[O-])cc3)s2)c(S(=O)(=O)N2CCCC2)cc1OC
Penicillium ochrochloron
  MFC: 39.6 µM (≈ 20 µg/mL)
  MIC: 19.8 µM (≈ 10 µg/mL)
Salmonella typhimurium [1]
  MBC: 79.2 µM (≈ 40 µg/mL)
Fulvia fulva
  MFC: 19.8 µM (≈ 10 µg/mL)
  MIC: 9.9 µM (≈ 5.01 µg/mL)
Staphylococcus aureus [2]
  MBC: 39.6 µM (≈ 20 µg/mL)
Micrococcus flavus [3]
  MBC: 39.6 µM (≈ 20 µg/mL)
Aspergillus versicolor
  MFC: 39.6 µM (≈ 20 µg/mL)
  MIC: 19.8 µM (≈ 10 µg/mL)
Escherichia coli [4]
  MBC: 39.6 µM (≈ 20 µg/mL)
Aspergillus flavus
  MFC: 39.6 µM (≈ 20 µg/mL)
  MIC: 19.8 µM (≈ 10 µg/mL)
Proteus mirabilis [5]
  MIC: 39.6 µM (≈ 20 µg/mL)
Aspergillus fumigatus
  MFC: 19.8 µM (≈ 10 µg/mL)
  MIC: 9.9 µM (≈ 5.01 µg/mL)
Pseudomonas aeruginosa [6]
  MBC: 39.6 µM (≈ 20 µg/mL)
Aspergillus niger
  MFC: 39.6 µM (≈ 20 µg/mL)
  MIC: 19.8 µM (≈ 10 µg/mL)
Bacillus cereus [7]
  MIC: 19.8 µM (≈ 10 µg/mL)
Trichoderma viride
  MFC: 19.8 µM (≈ 10 µg/mL)
  MIC: 9.9 µM (≈ 5.01 µg/mL)
Listeria monocytogenes [8]
  MIC: 19.8 µM (≈ 10 µg/mL)
Micrococcus flavus [9]
  MIC: 19.8 µM (≈ 10 µg/mL)
Listeria monocytogenes [10]
  MBC: 39.6 µM (≈ 20 µg/mL)
Salmonella typhimurium [11]
  MIC: 39.6 µM (≈ 20 µg/mL)
Proteus mirabilis [12]
  MBC: 79.2 µM (≈ 40 µg/mL)
Talaromyces funiculosus
  MFC: 19.8 µM (≈ 10 µg/mL)
  MIC: 9.9 µM (≈ 5.01 µg/mL)
Escherichia coli [13]
  MIC: 19.8 µM (≈ 10 µg/mL)
Pseudomonas aeruginosa [14]
  MIC: 19.8 µM (≈ 10 µg/mL)
Staphylococcus aureus [15]
  MIC: 19.8 µM (≈ 10 µg/mL)
Bacillus cereus [16]
  MBC: 39.6 µM (≈ 20 µg/mL)

## COc1cc(Cc2nnc(Nc3ccc([N+](=O)[O-])cc3)s2)c(S(=O)(=O)N(C)C)cc1OC
Penicillium ochrochloron
  MFC: 41.8 µM (≈ 20 µg/mL)
  MIC: 10.9 µM (≈ 5.23 µg/mL)
Salmonella typhimurium [1]
  MBC: 20.9 µM (≈ 10 µg/mL)
Fulvia fulva
  MFC: 20.9 µM (≈ 10 µg/mL)
  MIC: 10.5 µM (≈ 5.04 µg/mL)
Staphylococcus aureus [2]
  MBC: 83.6 µM (≈ 40.1 µg/mL)
Micrococcus flavus [3]
  MBC: 83.6 µM (≈ 40.1 µg/mL)
Aspergillus versicolor
  MFC: 41.8 µM (≈ 20 µg/mL)
  MIC: 20.9 µM (≈ 10 µg/mL)
Escherichia coli [4]
  MBC: 83.6 µM (≈ 40.1 µg/mL)
Aspergillus flavus
  MFC: 41.8 µM (≈ 20 µg/mL)
  MIC: 20.9 µM (≈ 10 µg/mL)
Proteus mirabilis [5]
  MIC: 41.8 µM (≈ 20 µg/mL)
Aspergillus fumigatus
  MFC: 41.8 µM (≈ 20 µg/mL)
  MIC: 20.9 µM (≈ 10 µg/mL)
Pseudomonas aeruginosa [6]
  MBC: 41.8 µM (≈ 20 µg/mL)
Aspergillus niger
  MFC: 41.8 µM (≈ 20 µg/mL)
  MIC: 20.9 µM (≈ 10 µg/mL)
Bacillus cereus [7]
  MIC: 10.5 µM (≈ 5.04 µg/mL)
Trichoderma viride
  MFC: 20.9 µM (≈ 10 µg/mL)
  MIC: 10.5 µM (≈ 5.04 µg/mL)
Listeria monocytogenes [8]
  MIC: 41.8 µM (≈ 20 µg/mL)
Micrococcus flavus [9]
  MIC: 20.9 µM (≈ 10 µg/mL)
Listeria monocytogenes [10]
  MBC: 83.6 µM (≈ 40.1 µg/mL)
Salmonella typhimurium [11]
  MIC: 10.5 µM (≈ 5.04 µg/mL)
Proteus mirabilis [12]
  MBC: 83.6 µM (≈ 40.1 µg/mL)
Talaromyces funiculosus
  MFC: 20.9 µM (≈ 10 µg/mL)
  MIC: 10.5 µM (≈ 5.04 µg/mL)
Escherichia coli [13]
  MIC: 20.9 µM (≈ 10 µg/mL)
Pseudomonas aeruginosa [14]
  MIC: 15.7 µM (≈ 7.53 µg/mL)
Staphylococcus aureus [15]
  MIC: 41.8 µM (≈ 20 µg/mL)
Bacillus cereus [16]
  MBC: 20.9 µM (≈ 10 µg/mL)
